Source: PubChem BioAssay (Johns Hopkins Ion Channel Center)
The list is not random: actives were taken first. Their share in the collection is about 3.5%.
MrgX1 antag = antagonists of human MrgX1 receptor, primary screen, HEK293 cells, Fluo-4 calcium flux | Mas-related G-protein coupled receptor member X1 (Homo sapiens), Q96LB2 | BAM8-22 antagonism; active compounds read low | B-score at 10 µM | hit rate 1.3% among 310,000;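 active means calcium-response B-score plate-corrected more than 3 library SD below zero, starting fluorescence within 5 deviations, no agonist response on first addition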;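 further: peak minus trough fluorescence over baseline after final BAM8-22 challenge near maximal dose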
Target sequence (Q96LB2 whole entry, looked up): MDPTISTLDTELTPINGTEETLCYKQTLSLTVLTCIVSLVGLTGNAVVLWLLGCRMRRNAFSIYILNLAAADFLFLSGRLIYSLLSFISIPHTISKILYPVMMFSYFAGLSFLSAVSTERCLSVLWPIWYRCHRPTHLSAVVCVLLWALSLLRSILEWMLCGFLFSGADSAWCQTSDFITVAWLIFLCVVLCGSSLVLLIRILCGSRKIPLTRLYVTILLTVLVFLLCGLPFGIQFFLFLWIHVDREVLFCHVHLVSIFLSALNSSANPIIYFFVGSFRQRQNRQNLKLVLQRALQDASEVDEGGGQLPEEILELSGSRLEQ
MrgX1 PAM = positive allosteric modulators of MrgX1, primary screen, HEK293 cells, Fluo-4 calcium flux; FDSS; active compounds read high; Mas-related G-protein coupled receptor member X1 (Homo sapiens), Q96LB2; hit rate 0.63% among 310,000; AID 588675, 2011; B-score at 10 µM;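 active means plate-corrected calcium response at least 3 library SD above typical, normal starting fluorescence, not activating the receptor alone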;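 further: compound read alongside a low EC10 to EC30 dose of BAM8-22 agonist; peak minus trough fluorescence over baseline measured at the second addition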
MrgX1 ag = agonists of human MrgX1 receptor, primary screen, HEK293 cells, Fluo-4 calcium flux; B-score at 10 µM; Mas-related G-protein coupled receptor member X1 (Homo sapiens), Q96LB2; Fluo-4 calcium fluorescence, agonist mode; active compounds read high; hit rate 0.44% among 310,000;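 active means calcium response B-score plate-corrected fluorescence ratio at least 3 library SD, with starting fluorescence B-score inside 5 SD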
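Test system: Stable human MrgX1 HEK293 cell line | Schedule: Overnight plating before 1 h dye loading | Read-out basis: Baseline-normalised fluorescence change ratio, B-scored | Detection: Kinetic calcium dye fluorescence, Fluo-4 NW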
RGS4 pot = RGS4 potentiators or activators, primary screen, cell-based, HEK293 M3R inducible RGS4, calcium flux; B-score at 10 µM; carbachol calcium flux Fluo4; active compounds read low; AID 463111, 2010; hit rate 0.92% among 310,000;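 active means B-score of the integrated calcium signal more than 4 SD below the library mean, with starting fluorescence not abnormally high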;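 further: negative B-score means reduced calcium response which marks RGS4 activation or potentiation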
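Detection: kinetic calcium fluorescence imaging with Fluo4-AM dye, 2 µM / Material: HEK293 cells with stable M3R and inducible RGS4 / Schedule: recording 10 s baseline at 1 Hz, 100 s post-agonist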
RGS4 inh = RGS4 inhibitors, primary screen, cell-based, HEK293 M3R inducible RGS4, calcium flux. hit rate 0.45% among 310,000. Fluo-4 calcium flux; active compounds read high; triggered by carbachol at its EC20. B-score at 10 µM. Regulator of G-protein signaling 4 (Homo sapiens), P49798;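 active means B-score, a plate-corrected calcium signal, over three deviations above library mean, with baseline fluorescence within five deviations of library mean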;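 further: RGS4 expression induced by doxycycline in cells with stable M3 receptor; B-score is computed from the integrated fluorescence ratio over baseline after carbachol; higher B-score means a larger calcium signal and so more RGS4 inhibition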
Target sequence (P49798 whole entry, looked up): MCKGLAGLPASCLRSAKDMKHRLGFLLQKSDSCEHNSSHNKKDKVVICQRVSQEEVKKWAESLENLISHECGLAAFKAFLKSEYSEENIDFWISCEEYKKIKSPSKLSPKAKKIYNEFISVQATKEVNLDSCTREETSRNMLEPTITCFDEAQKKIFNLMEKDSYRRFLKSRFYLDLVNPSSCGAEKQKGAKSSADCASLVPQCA
MrgX1 ag reconf = MrgX1 receptor agonists, duplicate retest, confirmation, HEK293 cells, Fluo-4 calcium flux; shares compounds with MrgX1 ag; Fluo-4 calcium fluorescence, FDSS; activation, % at 10 µM; hit rate 78% among 600;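 active means calcium signal rise, corrected for plate position, at least 3 library SD high, with starting brightness within 5 such deviations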
HEK293 Ca flux = nonspecific calcium signal in parental HEK293, confirmation, counter-screen for MrgX1 antagonist project, parental HEK293 cells, Fluo-4 calcium flux; hit rate 2% among 4,000; fluorescence ratio F(max-min)/F0 at 10 µM; Fluo-4 calcium fluorescence, FDSS; shares compounds with MrgX1 antag;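 active means duplicate-averaged calcium fluorescence ratio at least three times the standard deviation of buffer wells, a nonspecific response in parental cells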
HEK293 Ca counter = calcium response in parental HEK293 cells, primary screen, counter-screen for MrgX1 allosteric activator project, cell-based, Fluo-4 calcium flux, duplicate. fluorescence ratio F(max-min)/F0 at 10 µM. shares compounds with MrgX1 antag. hit rate 0.4% among 4,000. Fluo-4 fluorescence ratio; active compounds read high;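 active means calcium fluorescence ratio, averaged over duplicates, at least 3 SD of the buffer-well ratio, meaning a nonspecific response in receptor-free cells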;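 further: untransfected parental HEK293 lacking MrgX1 used as counterscreen for MrgX1 allosteric activators; fluorescence change taken during the second addition on a kinetic imager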
HEK293 Ca cntr2 = calcium response in parental HEK293 cells, primary screen, counter-screen for MrgX1 agonist project, cell-based, Fluo-4 calcium flux, duplicate, agonist mode; shares compounds with MrgX1 antag; Fluo-4 calcium fluorescence (FDSS); active compounds read high; fluorescence ratio F(max-min)/F0 at 10 µM; hit rate 8.7% among 4,000; AID 624115, 2012;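 active means calcium fluorescence ratio at least three times the spread of buffer wells, meaning a non-specific response in parental cells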
Of the large screens only hits and unclear results are named; the others gave an inactive call (follow-up assays come after a bar, where shown).

Cc1ccc(-c2ccc(CCC(=O)O)n2Cc2ccco2)cc1	MrgX1 ag 31 | MrgX1 ag reconf 129% | HEK293 Ca flux inactive | HEK293 Ca counter inactive | HEK293 Ca cntr2 inactive
O=C(Nc1cccc([N+](=O)[O-])c1)c1ccc2snnc2c1	none
O=c1nc(-c2ccccc2)n(-c2ccccc2)[nH]1	none
Cc1nnc(C)n1/N=C/c1ccc(-c2ccccc2Cl)o1	none
CC(C)Oc1ccc(C(=O)CCN2CCOCC2)cc1	MrgX1 ag 65.5 | MrgX1 ag reconf inactive | HEK293 Ca flux inactive | HEK293 Ca counter inactive | HEK293 Ca cntr2 inactive
CCOC(=O)Cc1csc(N/C(=N/S(=O)(=O)c2ccc(F)cc2F)c2ccccc2)n1	MrgX1 ag 30 | MrgX1 ag reconf 181.5% | HEK293 Ca flux inactive | HEK293 Ca counter inactive | HEK293 Ca cntr2 inactive
CC(NC(=O)c1cc2c(s1)CS(=O)(=O)C2)c1ccccc1 (stereo not drawn)	none
CC(C)(C)c1ccc(S(=O)(=O)/N=C2\C=C(NS(=O)(=O)c3ccccc3)C(=O)c3ccccc32)cc1	MrgX1 ag 26.7 | MrgX1 ag reconf 80.0% | HEK293 Ca flux inactive | HEK293 Ca counter inactive | HEK293 Ca cntr2 57.2
CC1CCC(C(=O)c2c(O)c3ccccc3oc2=O)CC1 (stereo not drawn)	MrgX1 ag 69 | MrgX1 ag reconf 282% | HEK293 Ca flux inactive | HEK293 Ca counter inactive | HEK293 Ca cntr2 84
CC(=O)CS(=O)(=O)c1ccc(Oc2ccc(S(=O)(=O)CC(C)=O)cc2)cc1	none
CCOc1ccc(C(C)=O)cc1CSC(=N)N	MrgX1 ag 29.6 | MrgX1 ag reconf 163.8% | HEK293 Ca flux inactive | HEK293 Ca counter inactive | HEK293 Ca cntr2 inactive
Cc1cc(C)n2ncc(C(=O)Nc3ccc4c(c3)OCO4)c2n1	none
COc1ccc(N=C(N)SCc2ccccn2)cc1	MrgX1 ag 87 | MrgX1 ag reconf 341.0% | HEK293 Ca flux inactive | HEK293 Ca counter inactive | HEK293 Ca cntr2 91.7
Cc1ccccc1OCCC(=O)OCC(=O)c1c(N)n(CC(C)C)c(=O)n(C)c1=O	none
O=C(CCl)Nc1cccc(S(=O)(=O)N2CCCCCC2)c1	MrgX1 ag 42.5 | MrgX1 ag reconf 164.6% | HEK293 Ca flux inactive | HEK293 Ca counter inactive | HEK293 Ca cntr2 inactive
S=c1[nH]nc(-c2cccc(Cl)c2)n1Cc1ccccc1	none
COc1ccc(C(C)=O)cc1CSC(=N)N	MrgX1 ag 46.6 | MrgX1 ag reconf 239.9% | HEK293 Ca flux inactive | HEK293 Ca counter inactive | HEK293 Ca cntr2 inactive
Fc1cccc(Cl)c1CN1CCN(c2nc3ccccc3s2)CC1	MrgX1 ag 31 | MrgX1 ag reconf 224% | HEK293 Ca flux inactive | HEK293 Ca counter inactive | HEK293 Ca cntr2 inactive
COC(=O)CC1=C(C(=O)OC)C(c2ccc3c(c2Cl)OCO3)C(C#N)=C(N)O1 (stereo not drawn)	MrgX1 ag 40.7 | MrgX1 ag reconf 171.9% | HEK293 Ca flux inactive | HEK293 Ca counter inactive | HEK293 Ca cntr2 inactive
